In ChEMBL document CHEMBL1125378, “alpha-Methyl polyamines: metabolically stable spermidine and spermine mimics capable of supporting growth in cells depleted of polyamines” (J Med Chem, 1992):
Where “and” joins values, the source holds several entries; their conditions need not be identical. Identical values can stand only once.

Columns and labels:
L1210 [1] = assay: Compound level in 72 hr DFMO (5 mM)-treated L1210 cells after exposure to 10 uM spermidine; assay type: functional, cell-based; conditions: Mus musculus
Outline: (§1)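 L1210 cells held in 5 mM DFMO for 72 h before polyamine addition and through a further 72 h, refed at 72 h; controls without DFMO cultured 72 h in total. Intracellular polyamines reported as nmol/mg protein (detection limit 0.2). Mean ± SD from at least four separate experiments.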

HT-29 [2] = assay: Compound level in HT-29 cells after 96 h; assay type: functional, cell-based; conditions: Homo sapiens
Outline: (§2)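 HT29 experiment B: 5 mM DFMO for 120 h before addition and throughout a further 96 h; refed at 96 h. Cells without DFMO cultured 96 h in total. Polyamines measured as nmol/mg protein (detection limit 0.2). SD from at least four separate experiments.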

L1210 [3] = assay: Compound level in L1210 cells after 72 h; assay type: functional, cell-based; conditions: Mus musculus; outline: as §1
SV3T3 [4] = assay: Compound level in SV3T3 cells after 96 hr; assay type: functional, cell-based; conditions: Mus musculus
HT-29 [5] = assay: Compound level in HT-29 cells after 72 h; assay type: functional, cell-based; conditions: Homo sapiens
SV3T3 [6] = assay: Compound level in DFMO-treated SV3T3 cells at 0 h; assay type: functional, cell-based; conditions: Mus musculus
Outline: (§3)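 SV-3T3 fibroblasts (experiment A) held in 5 mM DFMO for 72 h before polyamine addition and throughout a further 72 h. Intracellular polyamines expressed as nmol/mg protein (detection limit 0.05). SD from at least four separate experiments, or duplicate where no SD is given.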

SV3T3 [7] = assay: Compound level in 72 hr DFMO (5 mM)-treated SV3T3 cells after exposure to 10 uM spermidine; assay type: functional, cell-based; conditions: Mus musculus; outline: as §3
SV3T3 [8] = assay: Compound level in 96 hr DFMO (5 mM)-treated SV3T3 cells after exposure to 25 uM spermine; assay type: functional, cell-based; conditions: Mus musculus
L1210 [9] = assay: Compound level in 72 hr DFMO (5 mM)-treated L1210 cells after exposure to 10 uM 1,12-dimethylspermine; assay type: functional, cell-based; conditions: Mus musculus; outline: as §1
HT-29 [10] = assay: Compound level in 72 hr DFMO (5 mM)-treated HT-29 cells after exposure to 10 uM spermidine; assay type: functional, cell-based; conditions: Homo sapiens
Outline: (§4)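 HT29 cells pretreated with 5 mM DFMO for 120 h, then polyamine added and culture continued with DFMO for 72 h (experiment A); refed at 96 h. Cellular polyamine content given as nmol/mg protein (detection limit 0.2). SD from at least four separate experiments.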

HT-29 [11] = assay: Compound level in 72 hr DFMO (5 mM)-treated HT-29 cells after exposure to 25 uM 1-methylspermine; assay type: functional, cell-based; conditions: Homo sapiens; outline: as §4
HT-29 [12] = assay: Compound level in 72 h DFMO (5 mM)-treated HT-29 cells after exposure to 25 uM spermidine; assay type: functional, cell-based; conditions: Homo sapiens
[13] = Retention time was determined; assay type: ADME
HT-29 [14] = assay: Compound level in 72 hr DFMO (5 mM)-treated HT-29 cells after exposure to 10 uM 1-methylspermine; assay type: functional, cell-based; conditions: Homo sapiens; outline: as §4
L1210 [15] = assay: Compound level in 72 h DFMO (5 mM)-treated L1210 cells after exposure to 10 uM spermine; assay type: functional, cell-based; conditions: Mus musculus; outline: as §1
HT-29 [16] = assay: Compound level in DFMO-treated HT-29 cells after 72 h; assay type: functional, cell-based; conditions: Homo sapiens; outline: as §4
Homo sapiens = species on record: Homo sapiens; assay: Compound level in DFMO-treated HT-29 cells after 96 h; assay type: functional, cell-based; outline: as §2
SV3T3 [17] = assay: Compound level in 96 hr DFMO (5 mM)-treated SV3T3 cells after exposure to 10 uM spermine; assay type: functional, cell-based; conditions: Mus musculus
SV3T3 [18] = assay: Compound level in 72 hr DFMO (5 mM)-treated SV3T3 cells after exposure to 10 uM spermine; assay type: functional, cell-based; conditions: Mus musculus; outline: as §3
L1210 [19] = assay: Compound level in DFMO-treated L1210 cells at 0 h; assay type: functional, cell-based; conditions: Mus musculus; outline: as §1
HT-29 [20] = assay: Compound level in 72 hr DFMO (5 mM)-treated HT-29 cells after exposure to 10 uM spermine; assay type: functional, cell-based; conditions: Homo sapiens; outline: as §4
HT-29 [21] = assay: Compound level in 96 hr DFMO (5 mM)-treated HT-29 cells after exposure to 10 uM spermine; assay type: functional, cell-based; conditions: Homo sapiens
HT-29 [22] = assay: Compound level in 72 hr DFMO (5 mM)-treated HT-29 cells after exposure to 15 uM spermine; assay type: functional, cell-based; conditions: Homo sapiens; outline: as §4
SV3T3 [23] = assay: Compound level in 72 hr DFMO (5 mM)-treated SV3T3 cells after exposure to 1 uM 1-methylspermine; assay type: functional, cell-based; conditions: Mus musculus; outline: as §3
SV3T3 [24] = assay: Compound level in 72 hr DFMO (5 mM)-treated SV3T3 cells after exposure to 10 uM 1-methylspermine; assay type: functional, cell-based; conditions: Mus musculus; outline: as §3
SV3T3 [25] = assay: Compound level in 72 hr DFMO (5 mM)-treated SV3T3 cells after exposure to 1 uM 1-methylspermidine; assay type: functional, cell-based; conditions: Mus musculus; outline: as §3
SV3T3 [26] = assay: Compound level in 96 hr DFMO (5 mM)-treated SV3T3 cells after exposure to 10 uM 1,12-dimethylspermine; assay type: functional, cell-based; conditions: Mus musculus
SV3T3 [27] = assay: Compound level in 72 hr DFMO (5 mM)-treated SV3T3 cells after exposure to 1 uM 1,12-dimethylspermine; conditions: Mus musculus
HT-29 [28] = assay: Compound level in 72 hr DFMO (5 mM)-treated HT-29 cells after exposure to 10 uM 1-methylspermidine; assay type: functional, cell-based; conditions: Homo sapiens; outline: as §4
SV3T3 [29] = assay: Compound level in 72 h DFMO (5 mM)-treated SV3T3 cells after exposure to 10 uM 1-methylspermidine; assay type: functional, cell-based; conditions: Mus musculus; outline: as §3
HT-29 [30] = assay: Compound level in 72 hr DFMO (5 mM)-treated HT-29 cells after exposure to 10 uM 1,12-dimethylspermine; assay type: functional, cell-based; conditions: Homo sapiens, in the assay text read “120 hr” for “72 hr”; outline: as §2
SV3T3 [31] = conditions: Mus musculus
L1210 [32] = assay: Compound level in 72 hr DFMO (5 mM)-treated L1210 cells after exposure to 10 uM 1-methylspermine; assay type: functional, cell-based; conditions: Mus musculus; outline: as §1
HT-29 [33] = assay: Compound level in 72 hr DFMO (5 mM)-treated HT-29 cells after exposure to 25 uM 1,12-dimethylspermine; assay type: functional, cell-based; conditions: Homo sapiens, in the assay text read “120 hr” for “72 hr”; outline: as §2
SV3T3 [34] = conditions: Mus musculus; remark: listed apart in the source
L1210 [35] = conditions: Mus musculus
SV3T3 [36] = assay: Compound level in 72 hr DFMO (5 mM)-treated SV3T3 cells after exposure to 25 uM 1-methylspermidine; assay type: functional, cell-based; conditions: Mus musculus; outline: as §3
HT-29 [37] = assay: Compound level in DFMO-treated HT-29 cells at 0 h; assay type: functional, cell-based; conditions: Homo sapiens
SV3T3 [38] = assay: Compound level in 72 hr DFMO (5 mM)-treated SV3T3 cells after exposure to 25 uM 1-methylspermine; assay type: functional, cell-based; conditions: Mus musculus; outline: as §3
SV3T3 [39] = conditions: Mus musculus; remark: listed apart in the source
SV3T3 [40] = conditions: Mus musculus; remark: listed apart in the source
HT-29 [41] = assay: Compound level in 72 hr DFMO (5 mM)-treated HT-29 cells after exposure to 25 uM 1-methylspermidine; assay type: functional, cell-based; conditions: Homo sapiens; outline: as §4
L1210 [42] = assay: Compound level in 72 hr DFMO (5 mM)-treated L1210 cells after exposure to 10 uM 1-methylspermidine; assay type: functional, cell-based; conditions: Mus musculus; outline: as §1
SV3T3 [43] = assay: Compound level in 96 hr DFMO (5 mM)-treated SV3T3 cells after exposure to 25 uM 1,12-dimethylspermine; assay type: functional, cell-based; conditions: Mus musculus

## NCCCCN
L1210 [1]
  Level (nM (mg of protein)-1): 0.8
HT-29 [2]
  Level (nM (mg of protein)-1): 5.9
L1210 [3]
  Level (nM (mg of protein)-1): 5.8
SV3T3 [4]
  Level (nM (mg of protein)-1): 0.9
HT-29 [5]
  Level (nM (mg of protein)-1): 4.4
SV3T3 [6]
  Level (nM (mg of protein)-1): 0.5

## NCCCCNCCCN [SPERMIDINE]
SV3T3 [7]
  Level (nM (mg of protein)-1): 8.7
SV3T3 [8]
  Level (nM (mg of protein)-1): 3.1
L1210 [9]
  Level (nM (mg of protein)-1): 0.2
L1210 [1]
  Level (nM (mg of protein)-1): 38
HT-29 [2]
  Level (nM (mg of protein)-1): 13.4
HT-29 [10]
  Level (nM (mg of protein)-1): 23.6
L1210 [3]
  Level (nM (mg of protein)-1): 41
HT-29 [11]
  Level (nM (mg of protein)-1): 0.3
HT-29 [12]
  Level (nM (mg of protein)-1): 25.1
[13]
  tR: 33.9 min
HT-29 [14]
  Level (nM (mg of protein)-1): 0.4
L1210 [15]
  Level (nM (mg of protein)-1): 6.4
SV3T3 [4]
  Level (nM (mg of protein)-1): 26.4
HT-29 [16]
  Level (nM (mg of protein)-1): 0.7
Homo sapiens
  Level (nM (mg of protein)-1): 0.4
SV3T3 [17]
  Level (nM (mg of protein)-1): 11.5
SV3T3 [18]
  Level (nM (mg of protein)-1): 2.6
L1210 [19]
  Level (nM (mg of protein)-1): 1
HT-29 [5]
  Level (nM (mg of protein)-1): 9.8
SV3T3 [6]
  Level (nM (mg of protein)-1): 0.3
HT-29 [20]
  Level (nM (mg of protein)-1): 7.9
HT-29 [21]
  Level (nM (mg of protein)-1): 4.4
HT-29 [22]
  Level (nM (mg of protein)-1): 4.8

## NCCCNCCCCNCCCN [SPERMINE]
SV3T3 [7]
  Level (nM (mg of protein)-1): 9.5
SV3T3 [8]
  Level (nM (mg of protein)-1): 31.5
L1210 [9]
  Level (nM (mg of protein)-1): 3.2
L1210 [1]
  Level (nM (mg of protein)-1): 16.3
HT-29 [2]
  Level (nM (mg of protein)-1): 17.8
SV3T3 [23]
  Level (nM (mg of protein)-1): 3.5
SV3T3 [24]
  Level (nM (mg of protein)-1): 0.3
HT-29 [10]
  Level (nM (mg of protein)-1): 10.3
L1210 [3]
  Level (nM (mg of protein)-1): 9.1
SV3T3 [25]
  Level (nM (mg of protein)-1): 3.8
SV3T3 [26]
  Level (nM (mg of protein)-1): 3.3
SV3T3 [27]
  Level (nM (mg of protein)-1): 7.8
HT-29 [11]
  Level (nM (mg of protein)-1): 0.8
HT-29 [12]
  Level (nM (mg of protein)-1): 9
HT-29 [28]
  Level (nM (mg of protein)-1): 1.1
[13]
  tR: 40 min
SV3T3 [29]
  Level (nM (mg of protein)-1): 0.4
HT-29 [14]
  Level (nM (mg of protein)-1): 0.7
HT-29 [30]
  Level (nM (mg of protein)-1): 0.9
L1210 [15]
  Level (nM (mg of protein)-1): 35.6
SV3T3 [4]
  Level (nM (mg of protein)-1): 7.1
HT-29 [16]
  Level (nM (mg of protein)-1): 3.8
SV3T3 [31]
  Level (nM (mg of protein)-1): 11.5
Homo sapiens
  Level (nM (mg of protein)-1): 4.4
L1210 [32]
  Level (nM (mg of protein)-1): 1.7
HT-29 [33]
  Level (nM (mg of protein)-1): 0.7
SV3T3 [34]
  Level (nM (mg of protein)-1): 14.3
L1210 [35]
  Level (nM (mg of protein)-1): 7.3
SV3T3 [17]
  Level (nM (mg of protein)-1): 24.5
SV3T3 [36]
  Level (nM (mg of protein)-1): 0.3
HT-29 [37]
  Level (nM (mg of protein)-1): 5.4 and 7.1
SV3T3 [18]
  Level (nM (mg of protein)-1): 20.6
SV3T3 [38]
  Level (nM (mg of protein)-1): 0.8
L1210 [19]
  Level (nM (mg of protein)-1): 13.4
HT-29 [5]
  Level (nM (mg of protein)-1): 10.5
SV3T3 [39]
  Level (nM (mg of protein)-1): 7.7
SV3T3 [6]
  Level (nM (mg of protein)-1): 9.3 and 7.8
SV3T3 [40]
  Level (nM (mg of protein)-1): 13.5
HT-29 [20]
  Level (nM (mg of protein)-1): 21.5
HT-29 [41]
  Level (nM (mg of protein)-1): 1.2
L1210 [42]
  Level (nM (mg of protein)-1): 1.1
HT-29 [21]
  Level (nM (mg of protein)-1): 21.5
HT-29 [22]
  Level (nM (mg of protein)-1): 21.7
SV3T3 [43]
  Level (nM (mg of protein)-1): 1
